# Measurements: ChEMBL document CHEMBL1150770, “Design, synthesis and biological evaluation of bis(hydroxyphenyl) azoles as potent and selective non-steroidal inhibitors of 17beta-hydroxysteroid dehydrogenase type 1 (17beta-HSD1) for the treatment of estrogen-dependent diseases” (Bioorg Med Chem, 2008)
# Calls of active or inactive are those of the source. The rule behind the calls is not given here.
# Key:
# [1] = molecular target: T1, 17-beta-hydroxysteroid dehydrogenase type 1 (Homo sapiens, UniProt P14061); experiment: Inhibition of 17-beta-HSD1-mediated 17-beta-estradiol formation in human T47D cells; type: cell-based
# T1 sequence (P14061 whole entry): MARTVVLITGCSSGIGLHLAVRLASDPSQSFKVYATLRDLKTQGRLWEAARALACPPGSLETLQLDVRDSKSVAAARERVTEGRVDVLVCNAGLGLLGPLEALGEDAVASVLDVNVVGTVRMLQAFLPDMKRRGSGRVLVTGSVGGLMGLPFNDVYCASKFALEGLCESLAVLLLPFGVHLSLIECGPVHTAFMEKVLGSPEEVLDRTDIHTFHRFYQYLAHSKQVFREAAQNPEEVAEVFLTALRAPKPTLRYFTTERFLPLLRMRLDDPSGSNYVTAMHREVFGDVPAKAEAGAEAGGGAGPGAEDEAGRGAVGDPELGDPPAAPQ
# In short: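 T47D cells, which express both 17β-HSD1 and 17β-HSD2, were kept in RPMI 1640 with 10% FCS at 37 °C, 5% CO₂. They were seeded in DMEM with FCS, then after 24 h switched to serum-free DMEM. Test compound was added in DMSO (1% final) and pre-incubated 30 min. Unlabelled plus [³H]-E1 (50 nM final) was added for 2.5 h. Steroids were extracted with ether, and E2 formed was quantified by HPLC with radiodetection.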
# T47D = experiment: Estrogenic effect in human T47D cells assessed as stimulation of cell proliferation at 100 nM by MTT assay; type: functional, cell-based
# In short: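 T-47D cells grown 48 h in phenol red-free RPMI 1640 with 5% DCC-FCS, then treated with compound at 100 nM final (ethanol 1% final). E2 0.1 nM as positive control, ethanol as negative control. Medium and additives renewed every 2–3 days; after 8 days MTT reduction read at 590 nm. Stimulation = (proliferation relative to control set at 1, minus 1) × 100%.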
# [2] = molecular target: T2, Estrogen receptor (Homo sapiens) (UniProt P03372); experiment: Displacement of [2,4,6,7-3H]17beta-estradiol from human recombinant ERalpha receptor relative to 17-beta-estradiol
# T2 sequence (whole entry): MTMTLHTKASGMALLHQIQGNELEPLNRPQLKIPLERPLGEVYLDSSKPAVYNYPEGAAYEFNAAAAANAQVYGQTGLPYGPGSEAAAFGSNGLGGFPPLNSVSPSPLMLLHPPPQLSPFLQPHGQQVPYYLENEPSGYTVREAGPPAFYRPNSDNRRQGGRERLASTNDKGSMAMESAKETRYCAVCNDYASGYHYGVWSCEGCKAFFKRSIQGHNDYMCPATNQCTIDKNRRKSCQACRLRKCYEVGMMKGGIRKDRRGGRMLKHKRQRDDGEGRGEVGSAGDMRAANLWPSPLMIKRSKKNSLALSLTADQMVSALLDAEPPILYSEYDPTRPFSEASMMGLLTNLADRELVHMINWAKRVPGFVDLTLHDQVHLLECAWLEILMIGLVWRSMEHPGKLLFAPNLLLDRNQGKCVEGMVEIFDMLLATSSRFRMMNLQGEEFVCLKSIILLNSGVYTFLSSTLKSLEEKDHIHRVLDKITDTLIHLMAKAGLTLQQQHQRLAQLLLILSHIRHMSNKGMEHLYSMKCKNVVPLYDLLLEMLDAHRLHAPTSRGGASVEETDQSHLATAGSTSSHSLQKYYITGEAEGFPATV
# In short: (§1)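 ERα or ERβ (0.25 pmol) incubated with [2,4,6,7-3H]-E2 (10 nM) and test compound, 1 h, room temperature, 5% DMSO final. Non-specific binding with diethylstilbestrol (10 µM). Bound complexes captured on hydroxyapatite, washed, resuspended in ethanol and counted by liquid scintillation. RBA derived from inhibitor and E2 concentrations displacing 50% of bound labelled E2.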
# [3] = Apparent permeability across human Caco-2 cells; type: ADME, cell-based
# In short: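 Caco-2 monolayers cultured 10 days at higher seeding density; cassette dosing with four reference compounds; donor concentration 50 µM in 0.2 M MES pH 6.5 with 1% ethanol or DMSO. Acceptor sampled at 0, 60, 120, 180 min, donor at 0 and 180 min; LC/MS/MS analysis; triplicate runs; monolayer integrity by TEER and lucifer yellow.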
# [4] = molecular target: T1, 17-beta-hydroxysteroid dehydrogenase type 1; experiment: Inhibition of human placental 17beta-HSD1 using estrone substrate
# In short: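 Cytosolic fraction of human placenta incubated at 37 °C with NADH (500 µM) and inhibitor in 50 mM phosphate buffer, 20% glycerol, 1 mM EDTA, DMSO 1% final. Started with unlabelled plus [3H]-E1 (500 nM final); stopped after 10 min with HgCl2, extracted into diethylether. E1/E2 separated by HPLC with radio detection.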
# Homo sapiens = species: Homo sapiens; experiment: Selectivity ratio of IC50 for human 17beta-HSD2 to IC50 for human 17beta-HSD1
# In short: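 Selectivity factor computed as IC50 for placental microsomal 17β-HSD2 (E2 500 nM, NAD+ 1500 µM) divided by IC50 for placental cytosolic 17β-HSD1 (E1 500 nM, NADH 500 µM).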
# [5] = molecular target: Estrogen receptor beta (Homo sapiens) (UniProt Q92731); experiment: Displacement of [2,4,6,7-3H]17beta-estradiol from human recombinant ERbeta receptor relative to 17-beta-estradiol; in short: as §1
# [6] = molecular target: T3, 17-beta-hydroxysteroid dehydrogenase type 2 (Homo sapiens, UniProt P37059); experiment: Inhibition of human placental 17beta-HSD2 using 17-beta-estradiol substrate
# T3 sequence (P37059 whole entry): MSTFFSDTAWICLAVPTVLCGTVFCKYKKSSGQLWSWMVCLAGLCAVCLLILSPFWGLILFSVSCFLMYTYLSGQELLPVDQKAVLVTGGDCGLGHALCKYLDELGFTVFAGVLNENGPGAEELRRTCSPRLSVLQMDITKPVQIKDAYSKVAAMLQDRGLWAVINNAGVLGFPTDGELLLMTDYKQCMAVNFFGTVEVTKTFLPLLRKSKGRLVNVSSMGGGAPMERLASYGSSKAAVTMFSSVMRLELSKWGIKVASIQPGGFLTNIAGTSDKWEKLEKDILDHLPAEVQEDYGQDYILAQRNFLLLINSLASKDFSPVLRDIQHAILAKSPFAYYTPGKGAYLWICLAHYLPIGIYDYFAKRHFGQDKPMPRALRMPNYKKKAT
# In short: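 Human placental microsomal fraction incubated 20 min at 37 °C with NAD+ (1500 µM), test compound and unlabelled plus [3H]-E2 (500 nM final). Extraction and HPLC with radio detection as for 17β-HSD1. Conversion = AUC(E1)/[AUC(E1)+AUC(E2)] × 100.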
# Estrogen receptor beta (Homo sapiens), sequence (Q92731 whole entry): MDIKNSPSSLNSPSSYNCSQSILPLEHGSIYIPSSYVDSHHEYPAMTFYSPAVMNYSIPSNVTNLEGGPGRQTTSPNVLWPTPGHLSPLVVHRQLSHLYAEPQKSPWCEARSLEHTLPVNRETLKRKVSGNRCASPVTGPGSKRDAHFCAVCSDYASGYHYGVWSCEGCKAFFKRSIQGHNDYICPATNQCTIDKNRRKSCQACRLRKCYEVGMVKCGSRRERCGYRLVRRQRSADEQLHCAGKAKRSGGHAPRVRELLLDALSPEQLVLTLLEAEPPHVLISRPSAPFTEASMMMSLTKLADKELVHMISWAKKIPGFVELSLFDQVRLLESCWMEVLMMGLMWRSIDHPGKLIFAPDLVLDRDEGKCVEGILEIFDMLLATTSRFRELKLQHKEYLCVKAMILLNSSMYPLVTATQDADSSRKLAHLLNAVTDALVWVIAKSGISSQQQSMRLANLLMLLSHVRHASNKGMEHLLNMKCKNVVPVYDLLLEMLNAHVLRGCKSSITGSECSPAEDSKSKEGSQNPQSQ
SMILES,IC50 [1] [nM],RBA [2] [%],Papp [3] [×10⁻⁶ cm/s],IC50 [4] [nM],Ratio IC50 (Homo sapiens),RBA [5] [%],IC50 [6] [µM],Activity (T47D)
Oc1ccc(-n2cc(-c3cccc(O)c3)nn2)cc1,–,< 0.01,–,1320,6,< 0.01,8.12,–
Oc1ccc(-c2coc(-c3cccc(O)c3)n2)cc1,–,0.01,–,1850,0.1,0.01,0.25,–
Oc1ccc(-c2cc(-c3cccc(O)c3)on2)cc1,–,0.01,–,1610,0.2,< 0.01,0.27,–

# Now those with a lower IC50 [4], led by results:
IC50 [1] [nM],RBA [2] [%],Papp [3] [×10⁻⁶ cm/s],IC50 [4] [nM],Ratio IC50 (Homo sapiens),RBA [5] [%],IC50 [6] [µM],SMILES,Activity (T47D)
–,0.01,–,840,9,0.01,7.28,Oc1ccc(-c2cn(-c3cccc(O)c3)nn2)cc1,–
380,0.01,7.9,310,56,0.5,17.5,Oc1ccc(-c2cnc(-c3cccc(O)c3)o2)cc1,inactive
